Values after ≈ are worked out from the molar mass of the structure shown.
Columns and labels:
[1] = target: T1, Bifunctional epoxide hydrolase 2 (Homo sapiens, UniProt P34913); test: Inhibition of recombinant human sEH expressed in baculovirus expression system using CMNPC as substrate preincubated for 5 mins followed by substrate addition measured for 10 mins by fluorescent based assay
T1 sequence (P34913 whole entry): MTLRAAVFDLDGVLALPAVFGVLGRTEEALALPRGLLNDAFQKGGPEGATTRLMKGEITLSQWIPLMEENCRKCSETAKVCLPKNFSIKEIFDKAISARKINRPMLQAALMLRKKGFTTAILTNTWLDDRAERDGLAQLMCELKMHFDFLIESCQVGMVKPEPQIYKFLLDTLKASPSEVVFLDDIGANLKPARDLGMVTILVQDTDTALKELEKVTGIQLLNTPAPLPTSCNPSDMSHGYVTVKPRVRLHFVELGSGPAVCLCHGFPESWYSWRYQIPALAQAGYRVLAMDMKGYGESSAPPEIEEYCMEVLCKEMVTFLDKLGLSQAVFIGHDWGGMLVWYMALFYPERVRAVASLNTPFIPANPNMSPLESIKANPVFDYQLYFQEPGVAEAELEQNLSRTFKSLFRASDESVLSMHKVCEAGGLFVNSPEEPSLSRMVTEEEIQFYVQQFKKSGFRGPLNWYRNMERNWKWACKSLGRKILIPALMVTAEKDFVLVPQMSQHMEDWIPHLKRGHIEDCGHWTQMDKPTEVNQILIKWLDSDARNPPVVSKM
How it was run: (§1)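 Kinetic fluorescent assay giving IC50 values; each value is the mean of three separate experiments.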

[2] = Aqueous solubility of the compound in 0.1 M sodium phosphate buffer at pH 7.4; type: physicochemical
How it was run: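 Solubility determined in 0.1 M sodium phosphate buffer, pH 7.4, with 1% DMSO present.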

[3] = target: T2, Bifunctional epoxide hydrolase 2 (Rattus norvegicus, UniProt P80299); test: Inhibition of rat sEH using CMNPC as substrate preincubated for 5 mins followed by substrate addition measured for 10 mins by fluorescent based assay; how it was run: as §1
T2 sequence (P80299 whole entry): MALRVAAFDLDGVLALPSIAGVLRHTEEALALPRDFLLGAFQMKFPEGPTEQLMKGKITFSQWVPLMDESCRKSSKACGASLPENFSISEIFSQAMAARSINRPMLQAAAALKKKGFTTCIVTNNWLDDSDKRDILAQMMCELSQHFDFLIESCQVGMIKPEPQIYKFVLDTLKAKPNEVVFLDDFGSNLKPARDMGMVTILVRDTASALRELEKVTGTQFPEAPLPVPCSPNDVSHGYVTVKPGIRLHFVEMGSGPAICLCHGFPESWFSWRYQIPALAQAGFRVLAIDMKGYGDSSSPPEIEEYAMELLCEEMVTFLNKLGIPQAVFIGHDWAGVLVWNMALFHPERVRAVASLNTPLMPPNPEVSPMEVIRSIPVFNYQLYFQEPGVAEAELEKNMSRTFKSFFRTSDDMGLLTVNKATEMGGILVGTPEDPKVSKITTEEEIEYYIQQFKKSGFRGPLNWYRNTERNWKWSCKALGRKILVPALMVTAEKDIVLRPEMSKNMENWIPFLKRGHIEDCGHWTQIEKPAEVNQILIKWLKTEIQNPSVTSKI

[4] = target: T3, Bifunctional epoxide hydrolase 2 (Mus musculus, UniProt P34914); test: Inhibition of recombinant mouse sEH expressed in baculovirus expression system using CMNPC as substrate preincubated for 5 mins followed by substrate addition measured for 10 mins by fluorescent based assay; how it was run: as §1
T3 sequence (P34914 whole entry): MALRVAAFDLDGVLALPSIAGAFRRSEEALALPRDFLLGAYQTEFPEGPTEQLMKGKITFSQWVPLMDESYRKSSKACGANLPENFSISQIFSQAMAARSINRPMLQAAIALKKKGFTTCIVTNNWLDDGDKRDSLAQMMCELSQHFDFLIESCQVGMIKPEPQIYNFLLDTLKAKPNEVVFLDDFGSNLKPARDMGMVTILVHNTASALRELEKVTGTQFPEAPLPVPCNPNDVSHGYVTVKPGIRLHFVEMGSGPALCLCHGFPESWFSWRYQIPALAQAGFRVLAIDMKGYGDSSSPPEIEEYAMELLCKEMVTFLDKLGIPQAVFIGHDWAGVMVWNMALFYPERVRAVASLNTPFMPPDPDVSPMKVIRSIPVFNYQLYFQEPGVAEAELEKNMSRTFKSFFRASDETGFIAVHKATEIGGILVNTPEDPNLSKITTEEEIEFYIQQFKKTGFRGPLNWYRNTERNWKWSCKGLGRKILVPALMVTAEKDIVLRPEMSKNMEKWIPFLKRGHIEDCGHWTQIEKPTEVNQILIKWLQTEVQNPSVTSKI

| IC50 [1] | solubility [2] | IC50 [3] | IC50 [4] | SMILES |
| --- | --- | --- | --- | --- |
| 234 nM | 40 to 50 µM (≈ 13.1 to 16.4 µg/mL) | – | – | CC(N=C(S)NCc1ccccc1)C12CC3CC(CC(C3)C1)C2 (stereo unspecified) |
| – | 50 to 75 µM (≈ 23.5 to 35.3 µg/mL) | – | – | O=C(NCCCCNC(=O)NCC12CC3CC(CC(C3)C1)C2)NCC12CC3CC(CC(C3)C1)C2 |
| – | 10 to 25 µM (≈ 4.99 to 12.5 µg/mL) | – | – | CC(NC(=O)NCCCCNC(=O)NC(C)C12CC3CC(CC(C3)C1)C2)C12CC3CC(CC(C3)C1)C2 (stereo unspecified) |
| – | 10 to 25 µM (≈ 5.55 to 13.9 µg/mL) | – | – | CC(NC(=O)NCCCCCCCCNC(=O)NC(C)C12CC3CC(CC(C3)C1)C2)C12CC3CC(CC(C3)C1)C2 (stereo unspecified) |
| – | 5 to 10 µM (≈ 2.49 to 4.99 µg/mL) | – | – | O=C(NCCCCCCCCNC(=O)NC1C2CC3CC(C2)CC1C3)NC1C2CC3CC(C2)CC1C3 (stereo unspecified) |
| – | 5 to 10 µM (≈ 1.64 to 3.29 µg/mL) | – | – | O=C(NC12CC3CC(CC(C3)C1)C2)NC12CC3CC(CC(C3)C1)C2 |
| – | 140 to 160 µM (≈ 70.4 to 80.5 µg/mL) | – | – | S=C(NCCCCNC(=S)NCC12CC3CC(CC(C3)C1)C2)NCC12CC3CC(CC(C3)C1)C2 |
| 152 nM | 80 to 90 µM (≈ 29.8 to 33.5 µg/mL) | – | – | CC12CC3CC(C)(C1)CC(NC(=S)NC1C4CC5CC(C4)CC1C5)(C3)C2 (stereo unspecified) |
| 1250 nM | 30 to 40 µM (≈ 12.6 to 16.8 µg/mL) | – | – | S=C(Nc1ccc(C23CC4CC(CC(C4)C2)C3)cc1)NC12CC3CC(CC(C3)C1)C2 |
| 97.6 nM | 90 to 100 µM (≈ 41.5 to 46.1 µg/mL) | 43.3 nM | 74.9 nM | S=C(NCCCNC(=S)NC12CC3CC(CC(C3)C1)C2)NC12CC3CC(CC(C3)C1)C2 |
| 902 nM | 30 to 40 µM (≈ 10.8 to 14.3 µg/mL) | – | – | S=C(NCC12CC3CC(CC(C3)C1)C2)NC1C2CC3CC(C2)CC1C3 (stereo unspecified) |
| 159 nM | 150 to 175 µM (≈ 47.8 to 55.7 µg/mL) | – | – | Fc1ccc(NC(=S)NCC23CC4CC(CC(C4)C2)C3)cc1 |
| – | 25 to 35 µM (≈ 13.3 to 18.6 µg/mL) | – | – | S=C(NCCCCCCCCNC(=S)NC1C2CC3CC(C2)CC1C3)NC1C2CC3CC(C2)CC1C3 (stereo unspecified) |
| 1050 nM | – | – | – | CC12CC3CC(C)(C1)CC(NC(=S)Nc1ccc(Cl)cc1)(C3)C2 |
| 987 nM | 100 to 110 µM (≈ 44.7 to 49.1 µg/mL) | – | – | S=C(NCCNC(=S)NC12CC3CC(CC(C3)C1)C2)NC12CC3CC(CC(C3)C1)C2 |
| 16.1 nM | 30 to 40 µM (≈ 11.2 to 14.9 µg/mL) | – | – | CC12CC3CC(C)(C1)CC(NC(=S)NC14CC5CC(CC(C5)C1)C4)(C3)C2 |
| 133 nM | 25 to 30 µM (≈ 8.21 to 9.86 µg/mL) | – | – | S=C(NCCc1ccccc1)NCC12CC3CC(CC(C3)C1)C2 |
| 15.3 nM | 35 to 45 µM (≈ 19.6 to 25.2 µg/mL) | 44.4 nM | 59.5 nM | S=C(NCCCCCCCCCCNC(=S)NC12CC3CC(CC(C3)C1)C2)NC12CC3CC(CC(C3)C1)C2 |
| 451 nM | 35 to 45 µM (≈ 11.6 to 15 µg/mL) | – | – | CC(NC(=S)Nc1cccc(F)c1)C12CC3CC(CC(C3)C1)C2 (stereo unspecified) |
| 15300 nM | 100 to 125 µM (≈ 49.7 to 62.1 µg/mL) | – | – | S=C(Nc1ccc(C23CC4CC(CC(C4)C2)C3)cc1)Nc1ccc(C23CC4CC(CC(C4)C2)C3)cc1 |
| 14.8 nM | 60 to 70 µM (≈ 20.7 to 24.1 µg/mL) | – | – | S=C(NC1C2CC3CC(C2)CC1C3)NC12CC3CC(CC(C3)C1)C2 (stereo unspecified) |
| 21.1 nM | 80 to 90 µM (≈ 39.1 to 44 µg/mL) | 46.1 nM | 36.2 nM | S=C(NCCCCCNC(=S)NC12CC3CC(CC(C3)C1)C2)NC12CC3CC(CC(C3)C1)C2 |
| 34.7 nM | – | – | – | S=C(Nc1ccc(Cl)cc1)NC12CC3CC(CC(C3)C1)C2 |
| 90.8 nM | 90 to 100 µM (≈ 42.7 to 47.5 µg/mL) | 123 nM | 130 nM | S=C(NCCCCNC(=S)NC12CC3CC(CC(C3)C1)C2)NC12CC3CC(CC(C3)C1)C2 |
| 551 nM | 175 to 200 µM (≈ 58.2 to 66.5 µg/mL) | – | – | CC12CC3CC(C)(C1)CC(NC(=S)Nc1ccc(F)cc1)(C3)C2 |

| SMILES | IC50 [1] | solubility [2] | IC50 [3] | IC50 [4] |
| --- | --- | --- | --- | --- |
| S=C(NCCc1ccccc1)NC1C2CC3CC(C2)CC1C3 (stereo unspecified) | 8.2 nM | 20 to 30 µM (≈ 6.29 to 9.43 µg/mL) | 78.3 nM | 108 nM |
| S=C(NCc1ccccc1)NC1C2CC3CC(C2)CC1C3 (stereo unspecified) | 34 nM | 65 to 75 µM (≈ 19.5 to 22.5 µg/mL) | 60.3 nM | 61 nM |
| S=C(Nc1ccccc1)NC1C2CC3CC(C2)CC1C3 (stereo unspecified) | 229 nM | 70 to 80 µM (≈ 20.1 to 22.9 µg/mL) | 356 nM | 408 nM |

Source: ChEMBL document CHEMBL4118216, “Adamantyl thioureas as soluble epoxide hydrolase inhibitors” (Bioorg Med Chem Lett, 2018)
